Measurements taken from article PMC3321063 (Bioorganic & medicinal chemistry letters, 2012).
Entries after “also recorded” stand apart in the source; their conditions may differ.

Assays:
[1] = target: PS1-NTF (Homo sapiens, UniProt P49768); type: binding; conditions: HeLa membranes; for PS1-NTF photolabeling: irradiation ~350 nm
In short: (§1)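 HeLa membranes (800 μg/1.2 mL PBS) incubated 1 h at 37 °C with clickable photoprobe (20 nM) with or without competing GSI (1 μM), then irradiated at ~350 nm for 30 min at 4 °C and pelleted. Click reaction in PBS: TCEP 1.0 mM, CuSO4 1.0 mM, TBTA 0.1 mM, biotin-azide 0.1 mM, 1 h RT with agitation. Pelleted membranes solubilized in RIPA, streptavidin-enriched, SDS-PAGE, Western blot.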

[2] = target: T1, signal peptide peptidase (SPP) (Homo sapiens, UniProt Q8TCT9); type: binding; conditions: HeLa membranes, probe 20 nM
T1 sequence (Q8TCT9 1-377): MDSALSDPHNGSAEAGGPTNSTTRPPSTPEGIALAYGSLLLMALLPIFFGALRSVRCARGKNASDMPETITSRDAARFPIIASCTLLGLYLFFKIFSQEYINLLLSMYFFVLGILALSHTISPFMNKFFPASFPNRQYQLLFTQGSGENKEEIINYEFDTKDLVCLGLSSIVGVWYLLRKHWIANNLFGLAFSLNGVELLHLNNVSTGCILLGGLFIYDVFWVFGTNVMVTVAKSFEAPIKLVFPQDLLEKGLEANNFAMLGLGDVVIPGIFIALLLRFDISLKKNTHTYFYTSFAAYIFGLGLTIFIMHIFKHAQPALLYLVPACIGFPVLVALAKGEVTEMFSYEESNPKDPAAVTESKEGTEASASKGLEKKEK
In short: as §1

[3] = target: PS1-CTF (Homo sapiens, UniProt P49768); type: binding; conditions: HeLa membranes, probe 20 nM
In short: as §1

[4] = test system: intracellular γ-secretase; conditions: previous studies; cited from earlier work

SMILES	PS1-NTF photolabeling ([1]; probe 20 nM)	SPP photolabeling [2]	other results
C#CCCCCNC(=O)[C@H](Cc1ccccc1)NC(=O)[C@H](CC(C)C)NC(=O)[C@H](Cc1ccccc1)C[C@@H](O)[C@H](Cc1ccccc1)NC(=O)c1ccc(C(=O)c2ccccc2)cc1 [compound 4]	efficient PS1-NTF photolabeling; also recorded: strongly labeled PS1-NTF vs. CTF	minimal labeling of SPP	labeling efficiency of PS1-NTF relative to 2 (fold less) ([1]; probe 20 nM, after click reaction with biotin-azide): 2–3 fold
CC(C)C[C@H](NC(=O)[C@H](Cc1ccccc1)C[C@@H](O)[C@H](Cc1ccccc1)NC(=O)OC(C)(C)C)C(=O)N[C@@H](Cc1ccccc1)C(N)=O [compound 1, reference compound]	–	–	blocking of PS1-NTF labeling by competitor ([1]; competitor 1 μM, probe 2 or 4): PS1-NTF labeling was blocked
C#CCCCCNC(=O)[C@H](Cc1ccc(C(=O)c2ccccc2)cc1)NC(=O)[C@H](CC(C)C)NC(=O)[C@H](Cc1ccccc1)C[C@@H](O)[C@H](Cc1ccccc1)NC(=O)OC(C)(C)C [compound 5]	minimal PS1-NTF labeling	significant labeling of SPP	PS1-CTF photolabeling [3]: expected preference for PS1-CTF
CC(C)C[C@H](NC(=O)[C@H](Cc1ccccc1)C[C@@H](O)[C@H](Cc1ccccc1)NC(=O)c1ccc(C(=O)c2ccccc2)cc1)C(=O)N[C@@H](Cc1ccccc1)C(=O)NCCCCCNC(=O)CCCC[C@@H]1SC[C@@H]2NC(=O)N[C@@H]21 [compound 2]	–	–	cell penetration (plasma membrane, access to intracellular γ-secretase) [4]: cannot
